Active and inactive are the calls of the source. The rule behind the calls is not given here.
Assays:
[1] = test system: PC-3; assay: Induction of cell cycle arrest in human PC3 cells assessed as accumulation in G2 phase at 0.5 uM after 24 hrs by […]propidium iodide based flow cytometric analysis (reference value: 16.3 to 25 %); assay type: functional
[2] = test system: PC-3; assay: Induction of apoptosis in human PC3 cells assessed as early apoptotic cells at 0.5 uM after 24 hrs by Annexin V-FITC/propidium iodide based flow cytometric analysis (reference value: 2.3 %); assay type: functional
Outline: (§1)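 PC3 cells exposed to 0.5, 1 or 2 μM for 24 h, then stained with Annexin V-FITC and PI and analyzed by FACSCalibur flow cytometry. Populations assigned as necrotic (Annexin V−/PI+), late apoptotic (double positive), normal (Annexin V−/PI−) and early apoptotic (Annexin V+/PI−). DMSO vehicle control.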

[3] = test system: PC-3; assay: Induction of apoptosis in human PC3 cells assessed as viable cells at 2 uM after 24 hrs by Annexin V-FITC/propidium iodide based flow cytometric analysis (reference value: 95.4 %); assay type: functional; conditions: PC-3, 24 h, read-out: Activity; outline: as §1
[4] = test system: PC-3; assay: Induction of apoptosis in human in human PC3 cells assessed as reduction in cell viability in presence of pan-caspase inhibitor Z-VAD-fmk by MTT assay; assay type: functional, cell-based
Outline: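 PC3 cells pretreated with Z-VAD-fmk (10 μM) or Ac-DEVD-CHO (50 μM) before compound exposure. Viability read by MTT at 570 nm. Significance tested against control by Student's t test.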

[5] = test system: PC-3; assay: Induction of cytoplasmic vacuolation in human PC3 cells assessed as increase in size and number of vacuoles at 1 uM by phase-contrast microscopic analysis; assay type: functional, cell-based; conditions: TDE = time-dependent effect
Outline: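 PC3 cells in RPMI 1640 with 10% FBS at 37 °C, 5% CO2, treated with 1 μM agent for 0−24 h; DMSO vehicle control. Vacuole appearance, size and number followed over time by phase-contrast microscopy at constant magnification.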

[6] = test system: PC-3; assay: Induction of ER stress in human PC3 cells assessed as formation of vacuoles after 8 to 24 hrs […]; assay type: functional, cell-based
[7] = test system: PC-3; assay: Induction of vacuolization in human PC3 cells in presence of CHX after 24 hrs by phase-contrast microscopic analysis; assay type: functional, cell-based
Outline: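 PC3 cells pretreated with 10 μM actinomycin D or 5 μM cycloheximide, then treated with agent for 24 h. Vacuolization imaged by phase-contrast microscopy; viability by MTT.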

[8] = test system: PC-3; assay: Induction of autophagy in human PC3 cells assessed as upregulation of LC3 expression after 24 hrs by Western blot analysis; assay type: functional, cell-based
Outline: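 PC3 cells in RPMI 1640 with 10% FBS, treated at 50−70% confluence for a time course up to 24 h; DMSO vehicle control. Lysed in RIPA buffer; 40 μg protein run on SDS-PAGE, transferred to nitrocellulose, primary antibody overnight at 4 °C, HRP secondary 45 min, ECL detection. GAPDH or β-actin loading control.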

[9] = test system: PC-3; assay: Induction of autophagy in human PC3 cells assessed as increase in p62/SQSTM1 expression after 4 hrs by Western blot analysis; assay type: functional, cell-based
Outline: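 PC3 cells in RPMI 1640 with 10% FBS, treated with compound for timed intervals. DMSO vehicle control. Lysis in RIPA buffer, 40 μg protein per lane on SDS-PAGE, transfer to nitrocellulose. Primary antibodies overnight at 4 °C, HRP-secondary 45 min, ECL detection. GAPDH or β-actin used as loading control.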

[10] = test system: PC-3; assay: Induction of fusion of autophagosomes with lysosomes in human PC3 cells transfected with mRFP-GFP-LC3 at 1 uM after 8 hrs by fluorescence microscopic analysis; assay type: functional, cell-based
Outline: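 PC3 cells transfected with an mRFP-GFP-LC3 reporter plasmid, then treated 8 h with 1 μM test agent or 0.5 μM rapamycin (autophagy inducer). Imaged by confocal fluorescence microscopy: yellow puncta (overlapping red/green) scored as autophagosomes, red-only puncta as autolysosomes, since GFP is quenched in acidic lysosomes.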

[11] = test system: PC-3; assay: Induction of autophagy in human PC3 cells assessed as vacuole formation at 1 uM after 24 hrs in presence of PI3K inhibitor 3-MA by phase-contrast microscopic analysis; assay type: functional, cell-based
Outline: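 PC3 cells were pretreated with the autophagy inhibitor (3-MA or E64d), then exposed to 1 μM test agent for 24 h. Morphology was imaged by phase-contrast microscopy, and viability was read by MTT at 570 nm. Comparison was against agent-only cells.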

[12] = test system: PC-3; assay: Induction of autophagy in human PC3 cells transfected with LC3-targeting siRNA assessed as vacuole formation at 1 uM after 24 hrs by phase-contrast microscopic analysis; assay type: functional, cell-based
Outline: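 PC3 cells plated at 20−30% confluency, then transfected 24 h later with 50 nM LC3-targeting or scrambled siRNA by lipofection. After 48 h they were exposed to 1 μM agent for a further 24 h, followed by phase-contrast imaging and Western blotting.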

[13] = test system: PC-3M; assay: Antitumor activity against human PC3M-lluc-C6 cells xenografted in athymic Balb/c mouse assessed as tumor volume at 15 mg/kg, ip administered every 2 days for 18 days (reference value: 845.6 +/- 84.3 mm'3); assay type: functional
[14] = test system: PC-3M; assay: Antitumor activity against human PC3M-lluc-C6 cells xenografted in athymic Balb/c mouse assessed as tumor weight at 15 mg/kg, ip administered every 2 days for 18 days (reference value: 0.71 +/- 0.06 g); assay type: functional
[15] = test system: PC-3M; assay: Antiproliferation activity against human PC3M-lluc-C6 cells xenografted in athymic Balb/c mouse assessed as decrease in cell viability at 15 mg/kg, ip administered every 2 days for 18 days by H and E staining based microscopic analysis; assay type: functional, organism-based
Outline: (§2)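 Male BALB/c-nu mice, 6 weeks old, each given 5 × 10^6 PC3M-luc-C6 cells subcutaneously in the right anterior flank. At ~0.1 cm3 tumor, groups of n = 5 received 15 mg/kg i.p. every 2 days. Docetaxel 15 mg/kg was the positive control. Tumor tissue stained with H&E or anti-Ki67 (1:500) overnight at 4 °C, HRP/DAB, hematoxylin counterstain, examined by microscopy.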

[16] = test system: PC-3M; assay: Antiproliferation activity against human PC3M-lluc-C6 cells xenografted in athymic Balb/c mouse assessed as decrease in cell viability at 15 mg/kg, ip administered every 2 days for 18 days by Ki-67 staining based microscopic analysis; assay type: functional, organism-based; outline: as §2
[17] = test system: PC-3M; assay: Induction of paraptosis in human PC3M-lluc-C6 cells xenografted in athymic Balb/c mouse at 15 mg/kg, ip administered every 2 days for 18 days by H and E staining based method; assay type: functional, organism-based
Outline: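 Subcutaneous PC3M-luc-C6 xenografts (5 × 10^6 cells) were grown in 6-week male athymic BALB/c-nu mice. Groups of n = 5 received 15 mg/kg i.p. every 2 days from ~0.1 cm3 tumor volume, with a vehicle group. Excised tumor tissue was examined by H&E staining for vacuoles.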

[18] = test system: PC-3M; assay: Induction of ER stress i in human PC3M-lluc-C6 cells xenografted in athymic Balb/c mouse assessed as increase in GRP78 protein levels at 15 mg/kg, ip administered every 2 days for 18 days by Western blot and immunohistochemical staining method; assay type: functional, organism-based
Outline: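 Tumor tissue from PC3M-luc-C6 xenografts in BALB/c-nu mice dosed 15 mg/kg i.p. every 2 days. GRP78 measured by Western blot and by immunohistochemistry (anti-GRP78 1:500 overnight at 4 °C, HRP/DAB, hematoxylin counterstain).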

Cc1cc(C)cc(COc2cc3c(cc2OCc2cc(C)cc(C)c2)[C@@H]2C[C@H](O)C[C@@H](C)N2CC3)c1 (racemic)
Activity [1]: 13.7 - 14.9%
Activity [2]: 2.5%
viability at 2 µM [3]: 40%
Activity [4]: inactive
Activity [5]: Tde
Activity [6]: Active
Activity [7]: inactive
Activity [8]: Active
Activity [9]: inactive
Activity [10]: inactive
Activity [11]: inactive
Activity [12]: inactive
Activity [13]: 410.2 mm3
Activity [14]: 0.42 g
Activity [15]: Active
inhibition [16]: Active
Activity [17]: Active
Activity [18]: Active
